From ChEMBL document CHEMBL1158351, “Studies on chemical structure modification and biology of a natural product, gambogic acid (I): Synthesis and biological evaluation of oxidized analogues of gambogic acid” (Eur J Med Chem, 2009)
pIC50: −log10 of the molar value. Blank lines part the entries; values can stand above or below the molecule they belong to. Activity calls are given as the source filed them. The calls are words filed in the database; no cut-off is given here.

Key:
A549 = test: Cytotoxicity against human A549 cells after 48 hrs by MTT assay; assay type: functional, cell-based; settings: A549, 48 h
How it was run: (§1)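 Cells in RPMI-1640 with 10% heat-inactivated calf serum, penicillin/streptomycin, 5% CO2, 37 °C. Seeded at 5×10³ per well and exposed to six concentrations of 0.01–1000 for 48 h. Then 0.5% MTT for 4 h at 37 °C, formazan dissolved in DMSO, absorbance read at 570 nm. Inhibition calculated as (1 − treated/control absorbance)×100. IC50 is the concentration giving 50% inhibition; mean ± SD of three observations.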

BGC-823 = test: Cytotoxicity against human BGC823 cells after 48 hrs by MTT assay; assay type: functional, cell-based; settings: BGC-823, 48 h; how it was run: as §1
SK-OV-3 = test: Cytotoxicity against human SKOV3 cells after 48 hrs by MTT assay; assay type: functional, cell-based; settings: SK-OV-3, 48 h; how it was run: as §1
HT-29 = test: Cytotoxicity against human HT-29 cells after 48 hrs by MTT assay; assay type: functional, cell-based; settings: HT-29, 48 h; how it was run: as §1
Bel-7402 = test: Cytotoxicity against human Bel7402 cells after 48 hrs by MTT assay; assay type: functional, cell-based; settings: Bel-7402, 48 h; how it was run: as §1
HepG2 [1] = test: Induction of apoptosis in human HepG2 cells assessed as ratio of Bcl-2 to Bax protein expression at 2 uM after 20 hrs by SDS-PAGE; assay type: functional
How it was run: (§2)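 HepG2 cells treated for 20 h, then lysed in Tris-Cl pH 6.8 buffer with 4% SDS, 20% glycerol, 200 mM β-mercaptoethanol, PMSF and aprotinin. Protein measured by Bradford at 595 nm and resolved on 10% SDS-PAGE, then transferred to PVDF membrane. Probed overnight at 4 °C with anti-Bcl-2, anti-Bax and anti-actin primaries, then 1 h with IRDye800 secondaries. Bcl-2/Bax ratio derived from band quantitation.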

HepG2 [2] = test: Induction of apoptosis in human HepG2 cells assessed as ratio of Bcl-2 to Bax protein expression at 6 uM after 20 hrs by SDS-PAGE; assay type: functional; how it was run: as §2
HepG2 [3] = test: Induction of apoptosis in human HepG2 cells assessed early apoptotic cells at 1 uM after 20 hrs using FITC-conjugated annexin V and propidium iodide staining by FACS analysis; assay type: functional
How it was run: (§3)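 HepG2 cells in flasks treated for 20 h, then 1×10⁶ cells harvested, washed and resuspended in PBS. Stained with FITC-Annexin V and PI kit per kit instructions and analysed by flow cytometry. Quadrants: Annexin−/PI− viable, Annexin+/PI− early apoptotic, upper right necrotic/late apoptotic.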

HepG2 [4] = test: Induction of apoptosis in human HepG2 cells assessed late apoptotic cells at 1 uM after 20 hrs using FITC-conjugated annexin V and propidium iodide staining by FACS analysis; assay type: functional; how it was run: as §3
HepG2 [5] = test: Induction of apoptosis in human HepG2 cells assessed nonviable necrotic cells at 1 uM after 20 hrs using FITC-conjugated annexin V and propidium iodide staining by FACS analysis; assay type: functional; how it was run: as §3
HepG2 [6] = test: Induction of apoptosis in human HepG2 cells assessed viable cells at 1 uM after 20 hrs using FITC-conjugated annexin V and propidium iodide staining by FACS analysis; assay type: functional; how it was run: as §3
HepG2 [7] = test: Induction of apoptosis in human HepG2 cells assessed early apoptotic cells at 2 uM after 20 hrs using FITC-conjugated annexin V and propidium iodide staining by FACS analysis; assay type: functional; how it was run: as §3
HepG2 [8] = test: Induction of apoptosis in human HepG2 cells assessed late apoptotic cells at 2 uM after 20 hrs using FITC-conjugated annexin V and propidium iodide staining by FACS analysis; assay type: functional; how it was run: as §3
HepG2 [9] = test: Induction of apoptosis in human HepG2 cells assessed nonviable necrotic cells at 2 uM after 20 hrs using FITC-conjugated annexin V and propidium iodide staining by FACS analysis; assay type: functional; how it was run: as §3
HepG2 [10] = test: Induction of apoptosis in human HepG2 cells assessed viable cells at 2 uM after 20 hrs using FITC-conjugated annexin V and propidium iodide staining by FACS analysis; assay type: functional; how it was run: as §3
HepG2 [11] = test: Induction of apoptosis in human HepG2 cells assessed early apoptotic cells at 6 uM after 20 hrs using FITC-conjugated annexin V and propidium iodide staining by FACS analysis; assay type: functional; how it was run: as §3
HepG2 [12] = test: Induction of apoptosis in human HepG2 cells assessed late apoptotic cells at 6 uM after 20 hrs using FITC-conjugated annexin V and propidium iodide staining by FACS analysis; assay type: functional; how it was run: as §3
HepG2 [13] = test: Induction of apoptosis in human HepG2 cells assessed nonviable necrotic cells at 6 uM after 20 hrs using FITC-conjugated annexin V and propidium iodide staining by FACS analysis; assay type: functional; how it was run: as §3
HepG2 [14] = test: Induction of apoptosis in human HepG2 cells assessed viable cells at 6 uM after 20 hrs using FITC-conjugated annexin V and propidium iodide staining by FACS analysis; assay type: functional; how it was run: as §3
HepG2 [15] = test: Induction of apoptosis in human HepG2 cells assessed as inhibition of cell viability after 24 hrs by MTT assay; assay type: functional, cell-based
How it was run: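 Medium then removed and MTT added; after 4 h the supernatant was discarded and DMSO added. Absorbance read at 570 nm. Mean ± SD, n = 3; IC50 calculated from the concentration–response.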

HepG2 [16] = test: Induction of apoptosis in human HepG2 cells assessed as morphological changes at 1 uM after 20 hrs using DAPI staining by fluorescence microscopy; assay type: functional, cell-based
How it was run: (§4)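 Mid-log HepG2 cultures in RPMI-1640 treated for 20 h, then morphology checked by inverted light microscopy. Floating and attached cells collected with EDTA/trypsin, fixed in ice-cold 4% paraformaldehyde for 20 min, and permeabilized with 0.3% Triton X-100. Stained with DAPI and viewed by fluorescence microscopy at 340 nm excitation.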

HepG2 [17] = test: Induction of apoptosis in human HepG2 cells assessed as morphological changes at 2 uM after 20 hrs using DAPI staining by fluorescence microscopy; assay type: functional, cell-based; how it was run: as §4
HepG2 [18] = test: Induction of apoptosis in human HepG2 cells assessed as morphological changes at 3 uM after 20 hrs using DAPI staining by fluorescence microscopy; assay type: functional, cell-based; how it was run: as §4
HepG2 [19] = test: Induction of early apoptosis in human HepG2 cells assessed as presence of congregated chromatin and nucleolus pyknosis at 1 uM after 18 hrs using AOEB staining by fluorescence microscopy; assay type: functional, cell-based
How it was run: (§5)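 HepG2 cells treated for 18 h, fixed in 4% paraformaldehyde for 20 min, and permeabilized in 0.1% Triton for 20 min. Stained with acridine orange/ethidium bromide in PBS for 5 min. Viewed by fluorescence microscopy at 490 nm excitation. Green AO with condensed chromatin scored as early apoptotic; uniform red EB scored as dead.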

HepG2 [20] = test: Induction of early apoptosis in human HepG2 cells assessed as presence of congregated chromatin and nucleolus pyknosis at 2 uM after 18 hrs using AOEB staining by fluorescence microscopy; assay type: functional, cell-based; how it was run: as §5
HepG2 [21] = test: Induction of early apoptosis in human HepG2 cells assessed as presence of congregated chromatin and nucleolus pyknosis at 3 uM after 18 hrs using AOEB staining by fluorescence microscopy; assay type: functional, cell-based; how it was run: as §5
HepG2 [22] = test: Induction of apoptosis in human HepG2 cells assessed as decrease in Bcl-2 protein expression at 1 uM after 20 hrs by SDS-PAGE; assay type: functional, cell-based; how it was run: as §2
HepG2 [23] = test: Induction of apoptosis in human HepG2 cells assessed as decrease in Bcl-2 protein expression at 2 uM after 20 hrs by SDS-PAGE; assay type: functional, cell-based; how it was run: as §2
HepG2 [24] = test: Induction of apoptosis in human HepG2 cells assessed as decrease in Bcl-2 protein expression at 6 uM after 20 hrs by SDS-PAGE; assay type: functional, cell-based; how it was run: as §2
HepG2 [25] = test: Induction of apoptosis in human HepG2 cells assessed as ratio of Bcl-2 to Bax protein expression at 1 uM after 20 hrs by SDS-PAGE; assay type: functional; how it was run: as §2

SMILES: C/C(=C/C[C@@]12OC(C)(C)[C@@H]3C[C@@H](C=C4C(=O)c5c(O)c6c(c(C/C=C(\C)CO)c5O[C@]431)O[C@](C)(CC/C=C(\C)C=O)C=C6)C2=O)C(=O)O
pIC50 (A549): 4.69 | pIC50 (BGC-823): 5.17 | pIC50 (SK-OV-3): 5.74 | pIC50 (HT-29): 5.68 | pIC50 (Bel-7402): 4.82

SMILES: COC(=O)/C(C)=C\C[C@@]12OC(C)(C)[C@@H]3C[C@@H](C=C4C(=O)c5c(OC)c6c(c(CC7OC7(C)C)c5O[C@]431)O[C@](C)(CCC1OC1(C)C)C=C6)C2=O (stereo partly specified)
pIC50 (A549): 5.44 | pIC50 (BGC-823): 5.49 | pIC50 (SK-OV-3): 5.74 | pIC50 (HT-29): 5.73 | pIC50 (Bel-7402): 5.78

pIC50 (HepG2 [15]; HepG2, 24 h): 5.63
SMILES: COC(=O)/C(C)=C\C[C@@]12OC(C)(C)[C@@H]3C[C@@H](C=C4C(=O)c5c(OC)c6c(c(CC=C(C)C)c5O[C@]431)O[C@](C)(CC/C=C(\C)CO)C=C6)C2=O
Ratio (HepG2 [1]): 0.478 | Ratio (HepG2 [2]): 0.251 | Activity (HepG2 [3]): 4% | Activity (HepG2 [4]): 3.5% | Activity (HepG2 [5]): 0.2% | Activity (HepG2 [6]): 92.3% | Activity (HepG2 [7]): 5% | Activity (HepG2 [8]): 2.5% | Activity (HepG2 [9]): 0.2% | Activity (HepG2 [10]): 92.3% | Activity (HepG2 [11]): 12.9% | Activity (HepG2 [12]): 13.5% | Activity (HepG2 [13]): 0.9% | Activity (HepG2 [14]): 72.7% | pIC50 (A549): 5.36 | pIC50 (BGC-823): 6.08 | pIC50 (SK-OV-3): 5.89 | pIC50 (HT-29): 6.05 | pIC50 (Bel-7402): 6.02 | Activity (HepG2 [15]): Dose-dependent effect | Activity (HepG2 [16]): Active | Activity (HepG2 [17]): Active | Activity (HepG2 [18]): Active | Activity (HepG2 [19]): Active | Activity (HepG2 [20]): Active | Activity (HepG2 [21]): Active | Activity (HepG2 [22]): Active | Activity (HepG2 [23]): Active | Activity (HepG2 [24]): Active | Ratio (HepG2 [25]): 0.476

SMILES: COC(=O)/C(C)=C\C[C@@]12OC(C)(C)[C@@H]3C[C@@H](C=C4C(=O)c5c(OC)c6c(c(CC=C(C)C)c5O[C@]431)O[C@](C)(CC[C@H](O)C(C)(C)O)C=C6)C2=O
pIC50 (A549): 5.23 | pIC50 (BGC-823): 5.46 | pIC50 (SK-OV-3): 5.49 | pIC50 (HT-29): 5.43 | pIC50 (Bel-7402): 5.44

SMILES: COC(=O)/C(C)=C\C[C@@]12OC(C)(C)[C@@H]3C[C@@H](C=C4C(=O)c5c(OC)c6c(c(CC=C(C)C)c5O[C@]431)O[C@](C)(CC[C@@H](O)C(C)(C)O)C=C6)C2=O
pIC50 (A549): < 4.00 | pIC50 (BGC-823): < 4.00 | pIC50 (SK-OV-3): < 4.00 | pIC50 (HT-29): < 4.00 | pIC50 (Bel-7402): < 4.00

SMILES: CC(C)=CCC[C@]1(C)C=Cc2c(O)c3c(c(C/C=C(\C)CO)c2O1)O[C@]12C(=C[C@@H]4C[C@H]1C(C)(C)O[C@@]2(C/C=C(/C)C(=O)O)C4=O)C3=O
pIC50 (A549): 5.23 | pIC50 (BGC-823): 5.31 | pIC50 (SK-OV-3): 5.79 | pIC50 (HT-29): 5.58 | pIC50 (Bel-7402): 5.40
